In ChEMBL document CHEMBL3286113, “New potent antibacterial oxazolidinone (MRX-I) with an improved class safety profile” (J Med Chem, 2014):
≈ marks a conversion by molar mass, not a printed value. Calls of active or inactive are those of the source. The calls are words filed in the database; no cut-off is given here.

Experiments:
Rattus norvegicus [1] = test: Toxicity in rat assessed as mortality at 20 to 300 mg/kg, po bid administered for 4 weeks measured on day 1 to day 28; type: organism-based; set-up: dose 20-300 mg/kg, route oral; settings: in vivo, 672 h
Summary of the method: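 Rats, 10 per gender per group, given drug orally twice daily at 20, 100 and 200/300 mg/kg/day for 4 weeks, then a 4-week recovery period. The top dose of 200 mg/kg/day was raised to 300 mg/kg/day on day 15. The comparator was dosed the same way at 100 and 200 mg/kg/day. Monitoring covered mortality, body weight, hematology and bone marrow, with blood taken for TK on days 1, 14 and 28.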

[2] = AUC (0 to 24 hrs) in human at 600 mg, po administered as single dose with meal measured on day 1; type: ADME, organism-based; set-up: time < 24 hr, dose 600 mg, route oral; settings: plasma
Summary of the method: (§1)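 Randomized, double-blind, placebo-controlled multiple-dose study in 32 healthy subjects (half male, half female). Subjects took 28 oral doses of 600 or 800 mg over 15 days, each with a meal. A single dose was given on days 1 and 15 for full PK, and doses were given Q12h from day 2 to day 14. AUC0−24 was measured on days 1 and 15.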

Canis familiaris [3] = test: Dose normalized Cmax in po dosed dog; type: ADME, organism-based, Canis lupus familiaris; settings: in vivo
Staphylococcus aureus [4] = test: Antibacterial activity against Staphylococcus aureus; type: functional
[5] = Tmax in human at 900 mg, po administered as single dose at 30 mins post fat meal; type: ADME, organism-based; settings: in vivo
Summary of the method: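 Crossover study in 12 healthy subjects (six per gender). A single oral 900 mg dose was given either fasting or 30 min after a fat-containing meal. Tmax was taken from plasma PK.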

[6] = Cmax in human at 600 mg, po administered as single dose with meal measured on day 15; type: ADME, organism-based; set-up: dose 600 mg, route oral; settings: in vivo
Summary of the method: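 Randomized, double-blind, placebo-controlled multiple-dose study in 32 healthy subjects, half male and half female. Each dose was taken with a meal, at 600 or 800 mg, 28 doses over 15 days. A single dose on days 1 and 15 gave full PK; BID (Q12h) dosing ran on days 2–14.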

Rattus norvegicus [7] = test: Dose normalized Cmax in po dosed rat; type: ADME, organism-based; settings: in vivo
Cytochrome P450 1A2 = Cytochrome P450 1A2 (Homo sapiens, UniProt P05177); test: Inhibition of CYP1A2 (unknown origin) at 1 to 200 uM; type: ADME
Streptococcus pneumoniae [8] = test: Antibacterial activity against penicillin intermediate-sensitive Streptococcus pneumoniae ATCC 49619 clinical isolate in po dosed mouse systemic infection model; type: functional; settings: ATCC 49619, po
[9] = Half life in female rat at 45 mg/kg, po; type: ADME, organism-based; set-up: dose 45 mg/kg, route oral; settings: in vivo
[10] = Tmax in male rat at 45 mg/kg, po; type: ADME, organism-based; set-up: dose 45 mg/kg, route oral; settings: in vivo
Summary of the method: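 Male and female rats received single oral doses of 5, 15 or 45 mg/kg, with 5 mg/kg iv as a reference arm. Tmax was read from the plasma concentration–time profile for each gender.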

Staphylococcus aureus [11] = test: Antibacterial activity against Staphylococcus aureus measured after 1 serial passage; type: functional
[12] = Cmax in human at 900 mg, po administered as single dose at 30 mins post fat meal; type: ADME, organism-based; set-up: dose 900 mg, route oral; settings: in vivo
Summary of the method: (§2)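 Crossover study in 12 subjects (six of each sex). Each got a single oral 900 mg dose either fasted or 30 min after a fat-containing meal.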

[13] = Tmax in po dosed dog; type: ADME, organism-based, Canis lupus familiaris; settings: in vivo
Mus musculus = test: Dose normalized AUC (0 to t) in po dosed mouse; type: ADME, organism-based; settings: in vivo
[14] = Tmax in fasted human at 900 mg, po administered as single dose; type: ADME, organism-based; settings: in vivo
Summary of the method: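 Randomized single-dose, three-period Latin-square crossover in 12 healthy volunteers (six per gender), fasting. Single oral doses of 300, 600 and 900 mg were separated by a 1-week washout. PK parameters were derived by noncompartmental analysis.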

Rattus norvegicus [15] = test: Toxicity in female rat assessed as effect on lymphocyte count at 200 to 300 mg/kg/day, po bid administered for 4 weeks (reference value: 74.8%); type: organism-based; set-up: route oral; settings: in vivo, 672 h
Homo sapiens [16] = test: Toxicity in human assessed as change in reticulocyte count at 600 to 800 mg, po administered as single dose with meal on day 1 and day 15 followed by bid with meal on day 2 to day 14 measured during compound treatment; type: organism-based; settings: in vivo
[17] = Cmax in female rat at 5 mg/kg, po; type: ADME, organism-based; set-up: dose 5 mg/kg, route oral; settings: in vivo
[18] = Elimination half life in human at 900 mg, po administered as single dose at 30 mins post fat meal; type: ADME, organism-based; settings: in vivo, read-out: beta t1/2 (converted); summary of the method: as §2
Staphylococcus aureus [19] = test: Antibacterial activity against methicillin-resistant Staphylococcus aureus isolate 0605 in mouse thigh infection model assessed as reduction of log10 CFU per thigh at 20 mg/kg, po; type: functional
Rattus norvegicus [20] = test: Toxicity in female rat assessed as effect on platelet count at 200 to 300 mg/kg/day, po bid administered for 4 weeks (reference value: 654.6 x 10^9/L); type: organism-based; set-up: route oral; settings: in vivo, 672 h
Cytochrome P450 2C9 = Cytochrome P450 2C9 (Homo sapiens, UniProt P11712); test: Inhibition of CYP2C9 (unknown origin) at 1 to 200 uM; type: ADME
Homo sapiens [21] = test: Toxicity in human assessed as change in platelet count at 600 to 800 mg, po administered as single dose with meal on day 1 and day 15 followed by bid with meal on day 2 to day 14 measured during compound treatment; type: organism-based; settings: in vivo
Rattus norvegicus [22] = test: Dose normalized AUC (0 to t) in po dosed rat; type: ADME, organism-based; settings: in vivo
Staphylococcus aureus [23] = test: Antibacterial activity against Staphylococcus aureus assessed as low frequency of spontaneous resistance; type: functional, organism-based
Staphylococcus aureus [24] = test: Antibacterial activity against Staphylococcus aureus measured after 4 serial passages; type: functional
[25] = Myelosuppression activity against human CD34-positive blood stem/progenitor cells assessed as growth inhibition after 9 to 10 days by CellTiter-Glo luminescent assay
Streptococcus pneumoniae [26] = test: Antibacterial activity against penicillin-resistant Streptococcus pneumoniae isolate 0613 in po dosed mouse systemic infection model; type: functional; settings: isolate 0613, po
Staphylococcus aureus [27] = test: Antibacterial activity against Staphylococcus aureus measured after 10 serial passages; type: functional
Staphylococcus = test: Antibacterial activity against beta-lactamase-negative Staphylococcus; type: functional
Canis familiaris [28] = species on record: Canis familiaris; test: Drug uptake in dog measured over 7 days; type: ADME, organism-based, Canis lupus familiaris; settings: in vivo, 168 h
[29] = AUC (0 to 24 hrs) in human at 800 mg, po administered as single dose with meal measured on day 15; type: ADME, organism-based; set-up: dose 800 mg, time < 24 hr, route oral; settings: plasma; summary of the method: as §1
L5178Y = test: Mutagenicity in mouse tk +/- L5178Y cells assessed as increase in gene mutation frequency at 62.5 to 1000 ug/mL in absence of S9 fraction
Staphylococcus aureus [30] = test: Antibacterial activity against methicillin-sensitive Staphylococcus aureus isolate 15 in po dosed mouse systemic infection model; type: functional; settings: isolate 15, po
[31] = AUC (0 to 24 hrs) in female rat at 200 mg/kg/day, po bid administered for 4 weeks; type: ADME, organism-based; set-up: dose 200 mg/kg/day, time < 24 hr, route oral; settings: plasma
Summary of the method: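 Repeat-dose toxicity study in rats (10/gender/group) dosed orally twice daily for 4 weeks, then a 4-week recovery period; the top dose was raised from 200 to 300 mg/kg/day on day 15. Blood was taken on days 1, 14 and 28 for toxicokinetics, and AUC0−24 was reported for females.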

Enterococcus faecalis = test: Antibacterial activity against vancomycin-sensitive/high-level gentamycin-resistant Enterococcus faecalis isolate HH22; type: functional; settings: EnGen0297

Sequence of Cytochrome P450 2C9 (P11712 whole entry): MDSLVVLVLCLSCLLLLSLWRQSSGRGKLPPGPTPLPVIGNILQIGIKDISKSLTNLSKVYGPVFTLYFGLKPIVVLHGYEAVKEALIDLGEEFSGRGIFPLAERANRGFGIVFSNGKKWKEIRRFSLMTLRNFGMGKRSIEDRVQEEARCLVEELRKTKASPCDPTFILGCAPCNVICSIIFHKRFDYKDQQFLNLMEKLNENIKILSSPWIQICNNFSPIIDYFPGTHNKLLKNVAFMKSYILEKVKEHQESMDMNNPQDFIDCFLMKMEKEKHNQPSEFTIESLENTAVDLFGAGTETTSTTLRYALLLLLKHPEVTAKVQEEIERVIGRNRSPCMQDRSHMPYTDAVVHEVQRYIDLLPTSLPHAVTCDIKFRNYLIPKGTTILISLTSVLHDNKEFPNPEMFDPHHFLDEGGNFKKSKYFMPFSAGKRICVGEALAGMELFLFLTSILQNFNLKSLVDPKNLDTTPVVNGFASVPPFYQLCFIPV
Sequence of Cytochrome P450 1A2 (P05177 whole entry): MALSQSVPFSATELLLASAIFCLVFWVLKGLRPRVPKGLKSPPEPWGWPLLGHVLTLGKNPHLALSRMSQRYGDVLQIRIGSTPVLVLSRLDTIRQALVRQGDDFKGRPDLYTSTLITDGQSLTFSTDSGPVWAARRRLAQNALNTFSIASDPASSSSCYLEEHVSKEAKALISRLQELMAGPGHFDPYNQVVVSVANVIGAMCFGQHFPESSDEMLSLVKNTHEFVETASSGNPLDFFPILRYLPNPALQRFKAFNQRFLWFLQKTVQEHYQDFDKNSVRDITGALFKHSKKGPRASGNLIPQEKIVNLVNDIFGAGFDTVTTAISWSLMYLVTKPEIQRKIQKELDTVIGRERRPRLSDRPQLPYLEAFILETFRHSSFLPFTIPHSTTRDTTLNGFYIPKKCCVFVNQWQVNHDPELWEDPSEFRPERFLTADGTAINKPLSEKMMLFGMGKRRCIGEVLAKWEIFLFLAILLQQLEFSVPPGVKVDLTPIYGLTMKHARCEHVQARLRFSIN

O=C1C=CN(c2c(F)cc(N3C[C@H](CNc4ccon4)OC3=O)c(F)c2F)CC1 [CONTEZOLID]
Activity (Rattus norvegicus [1]): Non-toxic
AUC(0-t) at 24 h [2]: 68600 ng·h/mL
Cmax/dose (Canis familiaris [3]): 259 ng/mL/(mg/kg)
MIC (Staphylococcus aureus [4]): 2 µg/mL (≈ 4.9 µM)
Tmax [5]: 1.63 h
Cmax [6]: 20600 ng/mL
Cmax/dose (Rattus norvegicus [7]): 1065 ng/mL/(mg/kg)
inhibition (INH) (Cytochrome P450 1A2): Not Active
ED50 (Streptococcus pneumoniae [8]): 8.1 mg/kg
half-life [9]: 1.87 h
Tmax [10]: 1 h
MIC (Staphylococcus aureus [11]): 2 µg/mL (≈ 4.9 µM)
Cmax [12]: 42300 ng/mL
Tmax [13]: 0.5 h
AUCt/dose (Mus musculus): 1654 ng·h/mL/mg/kg
Tmax [14]: 1.4 h
Activity (Rattus norvegicus [15]): 71.8%
Activity (Homo sapiens [16]): Non-toxic
Cmax [17]: 9390 ng/mL
half-life [18]: 2.7 h
deltalog10CFU (Staphylococcus aureus [19]): 3.6
Activity (Rattus norvegicus [20]): 464.2 ×10⁹ /L
inhibition (INH) (Cytochrome P450 2C9): Not Active
Activity (Homo sapiens [21]): Non-toxic
AUCt/dose (Rattus norvegicus [22]): 3703 ng·h/mL/mg/kg
Activity (Staphylococcus aureus [23]): Active
MIC (Staphylococcus aureus [24]): 2 µg/mL (≈ 4.9 µM)
IC50 [25]: 15.7 µg/mL (≈ 38.4 µM)
ED50 (Streptococcus pneumoniae [26]): 10.5 mg/kg
MIC (Staphylococcus aureus [27]): 4 µg/mL (≈ 9.8 µM)
MIC50 (Staphylococcus): 0.5 µg/mL (≈ 1.22 µM)
MIC90 (Staphylococcus): 0.5 µg/mL (≈ 1.22 µM)
Drug uptake (Canis familiaris [28]): Not Active
AUC(0-t) at 24 h [29]: 90400 ng·h/mL
Activity (L5178Y): Non-toxic
ED50 (Staphylococcus aureus [30]): 5.7 mg/kg
AUC at 24 h [31]: 626000 ng·h/mL
MIC (Enterococcus faecalis): 2 µg/mL (≈ 4.9 µM)
